HNF4A DNA FP – change in binding of human HNF4 alpha to DNA. P41235. HNF4a-FITC DNA binding, fluorescence polarization, 1 h. activity change, % at 10 µM. 0.3% of 360,000 active; in the data active means activity change above about 30%, passing the limit was not always enough
Myeloid diff MLP – myeloid differentiation induction. ER-HoxA9 myeloid progenitors, lysozyme-GFP differentiation, flow cytometry. calls only at 10 µM. 1% of 360,000 active. AID 624256;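 active means normalized GFP-positive differentiation at or above the plate's own cutoff, the solvent-only control mean plus 3 SD; inconclusive means no clear call, values can overlap the other calls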;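 further: cells exposed to compound for four days before flow analysis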
TPT1 inh – inhibitors of Candida albicans tRNA 2'-phosphotransferase TPT1 | recombinant caTPT1, FP RNA substrate dephosphorylation | inhibition, % at 5 µM | 0.81% of 300,000 active;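 active means inhibition above the mean of all tested compounds plus 3 SD, set per screening campaign, cut at about 24% in these data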
Rpn11 block – Rpn11 (human) deubiquitinase inhibition. O00487. AID 588493. inhibition, % at 20 µM. 0.59% of 360,000 active. human 26S proteasome, Ub4-pepOG fluorescence polarization; 20S core pre-blocked with epoxomicin;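 active means inhibition at 20 µM, scaled to each plate's controls, above about 33%, limit read from the data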
Target sequence (O00487 whole entry, looked up): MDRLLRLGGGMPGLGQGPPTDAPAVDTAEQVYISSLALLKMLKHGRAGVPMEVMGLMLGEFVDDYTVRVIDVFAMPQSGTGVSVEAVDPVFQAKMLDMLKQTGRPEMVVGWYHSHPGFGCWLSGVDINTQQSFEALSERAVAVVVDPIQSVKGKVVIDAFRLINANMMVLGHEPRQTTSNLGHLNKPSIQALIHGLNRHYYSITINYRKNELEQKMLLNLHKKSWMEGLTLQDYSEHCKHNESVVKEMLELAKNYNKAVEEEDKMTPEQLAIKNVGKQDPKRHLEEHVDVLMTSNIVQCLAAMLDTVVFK
CSN inh – CSN deneddylation inhibition. 0.38% of 360,000 active. inhibition, % at 12.5 µM. Purified CSN, SCF-Nedd8-OG deneddylation, fluorescence polarization;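 active means pattern-corrected inhibition above about 35%, with an unprinted fluorescence ratio check between 0.5 and 1.5, limit read from the data, passing the limit was not always enough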
Target sequence (Q92905 whole entry, looked up, one chain of several): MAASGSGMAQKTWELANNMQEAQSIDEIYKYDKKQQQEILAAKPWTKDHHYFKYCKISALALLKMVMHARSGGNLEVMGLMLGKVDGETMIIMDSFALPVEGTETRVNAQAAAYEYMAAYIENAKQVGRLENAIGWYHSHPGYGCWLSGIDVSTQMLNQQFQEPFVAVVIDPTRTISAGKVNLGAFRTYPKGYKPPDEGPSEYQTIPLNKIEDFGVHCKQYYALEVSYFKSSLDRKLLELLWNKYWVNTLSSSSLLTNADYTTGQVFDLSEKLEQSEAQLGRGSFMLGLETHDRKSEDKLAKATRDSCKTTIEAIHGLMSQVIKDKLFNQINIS
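Test system: Human Csn5 produced in HEK293T cells | Compound: 12.5 µM single point | Times: 90 min, room temperature | Signal: Fluorescence polarization readout | Read-out basis: % inhibition of substrate cleavage by Csn5 | Controls: no-enzyme wells high, enzyme-with-substrate wells low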
Hits are given with their value. Rows were chosen to be rich in hits. Some 2.3% of all compounds tested hit in one or more screens of this group.

What do the screens show for `CCNc1nc(-c2sc(NC(=O)C(C)(C)C)nc2C)c(-n2cc(-c3ccccc3)nn2)s1`?
HNF4A DNA FP: inactive; Myeloid diff MLP: inactive; CSN inh: inactive

What do the screens show for `CCOC(=O)C1=CCN(S(=O)(=O)c2ccccc2)C1c1ccccc1` (stereo unspecified)?
HNF4A DNA FP: inactive; Myeloid diff MLP: inactive; Rpn11 block: inactive; CSN inh: 121

What do the screens show for `COc1ccc(CCNC(=O)c2cc(C3CC3)nc3c2cnn3C(C)C)cc1OC`?
HNF4A DNA FP: inactive; Myeloid diff MLP: active; Rpn11 block: inactive; CSN inh: inactive

What do the screens show for `COc1cc2c(cc1OC)C1(Nc3c-2c(C)nn3-c2ccccc2)C(=O)Nc2ccccc21` (stereo unspecified)?
HNF4A DNA FP: inactive; Myeloid diff MLP: active; TPT1 inh: inactive; Rpn11 block: inactive; CSN inh: inactive

Results for S=C(NCCCCN(Cc1ccc(Cl)cc1)c1ccc(Br)cn1)NCCCc1cnc[nH]1 ?
HNF4A DNA FP: inactive; Myeloid diff MLP: inactive; Rpn11 block: inactive; CSN inh: inactive

Results for CN(C)c1ccc(C#Cc2ccc3cc(CCO)oc(=O)c3c2)cc1 ?
HNF4A DNA FP: inactive; Myeloid diff MLP: inactive; Rpn11 block: 64; CSN inh: inactive

Results for COc1ccc2c(C)cc(SCC(=O)c3ccc4c(c3)OCO4)nc2c1 ?
HNF4A DNA FP: inactive; Myeloid diff MLP: inactive; TPT1 inh: inactive; Rpn11 block: inactive; CSN inh: inactive

Results for COc1ccc2cc(C(=O)/C=C/c3cc(OC)c(O)c(OC)c3)ccc2c1 ?
HNF4A DNA FP: inactive; Myeloid diff MLP: inactive; TPT1 inh: inactive; Rpn11 block: inactive; CSN inh: inactive

How did COCCOC(=O)C(C#N)c1nc2ccccc2nc1N1CCN(Cc2ccccc2)CC1 (stereo unspecified) do in these assays?
HNF4A DNA FP: inactive; Myeloid diff MLP: active; TPT1 inh: inactive; Rpn11 block: inactive; CSN inh: inactive

How did CC(=O)Nc1ccc(C(=O)CN2CCN(c3ccccc3)CC2)cc1 do in these assays?
HNF4A DNA FP: inactive; Myeloid diff MLP: inactive; TPT1 inh: inactive; Rpn11 block: inactive; CSN inh: 99.6

How did CCCOc1cccc(C2C(C(=O)c3ccco3)=C(O)C(=O)N2c2nnc(C)s2)c1 (stereo unspecified) do in these assays?
HNF4A DNA FP: inactive; TPT1 inh: inactive; Rpn11 block: inactive; CSN inh: inactive

How did O=C(c1ccc(NC2=NC3CS(=O)(=O)CC3S2)cc1)N(CCO)Cc1ccccc1 (stereo unspecified) do in these assays?
HNF4A DNA FP: inactive; Myeloid diff MLP: inactive; TPT1 inh: inactive; Rpn11 block: inactive; CSN inh: inactive

Results for C(=C/c1nccc2c1[nH]c1ccccc12)/c1ccc2c(c1)OCO2 ?
HNF4A DNA FP: inactive; Myeloid diff MLP: active; Rpn11 block: inactive; CSN inh: inactive

What do the screens show for `CN(C)S(=O)(=O)c1cccc(NC(=O)c2sccc2-c2ccccc2)c1`?
HNF4A DNA FP: inactive; Myeloid diff MLP: active; Rpn11 block: inactive; CSN inh: inactive

Results for O=C(Nc1ccc2c(c1)CCCN2C(=O)c1cccs1)c1ccccc1 ?
HNF4A DNA FP: inactive; Myeloid diff MLP: active; TPT1 inh: inactive; Rpn11 block: inactive; CSN inh: inactive

Results for COc1ccc(-c2csc(NC(=O)C3CC(=O)N(Cc4ccco4)C3)n2)cc1 (stereo unspecified) ?
HNF4A DNA FP: inactive; Myeloid diff MLP: inactive; TPT1 inh: inactive; Rpn11 block: inactive; CSN inh: inactive

What do the screens show for `CN(C)c1ccc(/C=C/c2ccc3c4ccccc4ccc3[n+]2-c2ccccc2)cc1`?
HNF4A DNA FP: inactive; Rpn11 block: inactive; CSN inh: 57.1

How did CCCC(=O)Nc1ccc2c(c1)c1ccccc1n2CC do in these assays?
HNF4A DNA FP: inactive; Myeloid diff MLP: inactive; TPT1 inh: inactive; Rpn11 block: inactive; CSN inh: inactive

How did CCOC(=O)C1=CCN(S(=O)(=O)c2ccccc2F)C1c1cccc(Cl)c1 (stereo unspecified) do in these assays?
HNF4A DNA FP: inactive; Myeloid diff MLP: inactive; Rpn11 block: inactive; CSN inh: inactive

Results for O=C(NC1CCCCC1)C(=S)NC1CCCCC1 ?
TPT1 inh: inactive

Results for O=S(=O)(NCCc1csc(-c2cccnc2)n1)c1ccc2c(c1)OCCO2 ?
HNF4A DNA FP: inactive; Myeloid diff MLP: active; TPT1 inh: inactive; Rpn11 block: inactive; CSN inh: inactive

What do the screens show for `COc1ccccc1CN(C)C(=O)CN1CCN(S(=O)(=O)c2ccc3c(c2)OCCCO3)CC1`?
HNF4A DNA FP: inactive; Myeloid diff MLP: inactive; Rpn11 block: inactive; CSN inh: inactive

How did Cc1ccc(OCc2ccc(C(=O)NN)o2)cc1C do in these assays?
HNF4A DNA FP: inactive; Myeloid diff MLP: inactive; TPT1 inh: inactive; Rpn11 block: inactive; CSN inh: inactive

What do the screens show for `CCOc1ccc2oc(C(=O)N(CCOC)c3c(N)n(CC(C)C)c(=O)[nH]c3=O)c(C)c2c1`?
HNF4A DNA FP: inactive; Myeloid diff MLP: inactive; Rpn11 block: inactive; CSN inh: inactive

What do the screens show for `C=CCNC(=O)C1CCN(S(=O)(=O)CC)CC1`?
HNF4A DNA FP: inactive; Myeloid diff MLP: inactive; TPT1 inh: inactive; Rpn11 block: inactive; CSN inh: inactive

What do the screens show for `COc1cccc(Nc2nc(-c3sc(NC(=O)c4ccccc4)nc3C)cs2)c1`?
HNF4A DNA FP: inactive; Myeloid diff MLP: active; TPT1 inh: inactive; Rpn11 block: inactive; CSN inh: inactive

What do the screens show for `S=c1[nH]nc(-c2ccco2)n1-c1ccccc1Cl`?
HNF4A DNA FP: inactive; Myeloid diff MLP: inactive; TPT1 inh: inactive; Rpn11 block: inactive; CSN inh: inactive

Results for CSc1ccccc1NC(=O)COc1ccccc1C ?
HNF4A DNA FP: inactive; Myeloid diff MLP: active; TPT1 inh: inactive; Rpn11 block: inactive; CSN inh: inactive

Results for COc1ccc(OC)c(C2=NOC(C(=O)Nc3cccc(C(C)=O)c3)C2)c1 (stereo unspecified) ?
HNF4A DNA FP: inactive; Myeloid diff MLP: active; TPT1 inh: inactive; Rpn11 block: inactive; CSN inh: inactive

Results for CCOc1ccc(/C=C2\SC(=S)N(CCC(=O)Nc3ccccc3C(=O)O)C2=O)cc1 ?
HNF4A DNA FP: inactive; Myeloid diff MLP: active; TPT1 inh: inactive; Rpn11 block: inactive; CSN inh: inactive

What do the screens show for `Cn1nnnc1Sc1ncnc2scc(-c3cccc4c3sc3ccccc34)c12`?
HNF4A DNA FP: inactive; Myeloid diff MLP: active; Rpn11 block: inactive; CSN inh: inactive

How did Fc1ccc(-c2c[nH]c(=S)n2Cc2ccccc2)cc1 do in these assays?
HNF4A DNA FP: inactive; Myeloid diff MLP: inactive; TPT1 inh: inactive; Rpn11 block: inactive; CSN inh: inactive

Results for Cc1cccc(NC(=S)NC2CCCC2)c1 ?
HNF4A DNA FP: inactive; Myeloid diff MLP: inactive; TPT1 inh: inactive; Rpn11 block: inactive; CSN inh: inactive

Results for N#Cc1c(N)nc(Sc2ccc(Cl)cc2)c(C#N)c1-c1ccccc1Cl ?
HNF4A DNA FP: inactive; Myeloid diff MLP: active; TPT1 inh: inactive; Rpn11 block: inactive; CSN inh: inactive

Results for CC(=O)N1N=C(c2ccco2)CC1c1cc2cc(C)ccc2nc1Cl (stereo unspecified) ?
HNF4A DNA FP: inactive; Myeloid diff MLP: active; TPT1 inh: inactive; Rpn11 block: inactive; CSN inh: inactive

Results for O=C(NCCc1ccccc1)C(NS(=O)(=O)c1cccc2nsnc12)c1ccccc1 (stereo unspecified) ?
HNF4A DNA FP: inactive; Myeloid diff MLP: inactive; TPT1 inh: inactive; Rpn11 block: inactive; CSN inh: inactive

Screening results: PubChem BioAssay, several laboratories
